Results on 15 compounds are retold here after ChEMBL document CHEMBL2010793, “Synthesis of novel 7-oxo and 7-hydroxy trifluoroallocolchicinoids with cytotoxic effect” (Bioorg Med Chem, 2012).

Assay [1] concerns KB. Kind of assay: Cytotoxicity against human KB cells. It is filed as functional, cell-based. The essentials:
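KB cells seeded at 650 cells/well and dosed 24 h later with compounds in DMSO (1% final). Screened at 10^-5 and 10^-6 M in triplicate, with docetaxel 2.5 10^-10 M as reference. After 72 h, MTS was added for 3 h at 37 °C and A490 was read. Inhibition was derived from treated/control OD. IC50 was run in separate duplicate when inhibition exceeded 80% at 10^-5 M.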

Assay [2] in a line: Inhibition of tubulin polymerization. The essentials:
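Sheep brain microtubule protein was purified by two assembly/disassembly cycles (37 °C/0 °C) in 100 mM MES pH 6.6, 1 mM EGTA, 0.5 mM MgCl2. Samples were incubated 10 min at 37 °C, then 5 min at 0 °C, and polymerization was read by turbidimetry at 350 nm. Compounds were tested at 6.7 10^-5 M in triplicate, with deoxypodophyllotoxin as reference.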

The species named for assay [3] is Ovis aries. Kind of assay: Inhibition of sheep brain tubulin polymerization at 6.7 x 10^-5 M after 15 mins by turbidimetry analysis. The essentials: (§1)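 Microtubule protein from sheep brain, purified by two assembly/disassembly cycles (37 °C/0 °C) in 100 mM MES pH 6.6, 1 mM EGTA, 0.5 mM MgCl2. Compound with microtubule solution held 10 min at 37 °C then 5 min at 0 °C; polymerization followed by turbidity at 350 nm. Screened at 6.7 10^-5 M in triplicate, deoxypodophyllotoxin reference.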

Assay [4] concerns KB. The assay is described as follows: Cytotoxicity against human KB cells assessed as inhibition of cell proliferation at 10^-5 M after 72 hrs by MTS assay. The note with it: read-out: GI. In kind it is functional. The essentials: (§2)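 KB cells seeded at 650 cells/well in 200 µl medium, dosed 24 h later with compounds from DMSO (1% DMSO final; controls DMSO only). After 72 h, MTS added for 3 h at 37 °C, A490 read; inhibition from treated/control OD ratio. Single-concentration tests in triplicate with docetaxel 2.5 10^-10 M reference; IC50 runs in separate duplicate.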

Assay [5] relates to KB. The assay is described as follows: Cytotoxicity against human KB cells assessed as inhibition of cell proliferation at 10^-6 M after 72 hrs by MTS assay. It is filed as functional. The note with it: read-out: GI. The essentials:
as §2
(Tetrazolium dyes change colour on reduction, which living cells bring about.)

Assay [6] concerns KB. Kind of assay: Cytotoxicity against human KB cells assessed as inhibition of cell proliferation after 72 hrs by MTS assay. It is filed as functional, cell-based. The essentials:
as §2

Assay [7] can be described thus: Inhibition of sheep brain tubulin polymerization after 15 mins by turbidimetry analysis. More on the design: species or system Ovis aries. The essentials: as §1

By IC50 is commonly meant the concentration that gives 50% inhibition. For `COc1ccc2c(c1)[C@@H](NC(C)=O)CCc1cc(OC)c(OC)c(OC)c1-2`, the IC50 was 19 nM in assay [1] and 700 nM in assay [2].
A word on the inhibition: it is the relative decrease from the control value, in per cent. Compound `COc1cc2c(cc1OC)[C@H](O)C[C@@H](NC(=O)C(F)(F)F)c1ccccc1-2` (racemic) came in with an inhibition in assay [3] of 23%. In assay [4], the inhibition of growth at 10 µM was 9%. In addition, the inhibition of growth at 1 µM in assay [5] turned out to be 0%.
On to `COc1ccc2c(c1)C(NC(=O)C(F)(F)F)CC(O)c1cc(OC)c(OC)c(OC)c1-2` (stereo unspecified), for which the IC50 in assay [6] amounted to 1600 nM. For the same compound, the inhibition in assay [3] stood at 18%. Further, the inhibition of growth at 10 µM in assay [4] was determined as 94%. For the same compound, in assay [5], the inhibition of growth at 1 µM is 0%.
For `COc1cc2c(c(OC)c1OC)-c1ccccc1C(NC(=O)C(F)(F)F)CC2=O` (stereo unspecified), the IC50 is 2950 nM in assay [6] and 80 µM in assay [7]. Also, in assay [3], the inhibition worked out at 48%. Also, in assay [4], the inhibition of growth at 10 µM was determined as 91%. Moreover, the inhibition of growth at 1 µM in assay [5] was 18%.
For `COc1cc2c(c(OC)c1OC)-c1ccccc1C(NC(=O)C(F)(F)F)CC2O` (mixture of isomers), in assay [3], the inhibition was 89%. In assay [7], this compound had an IC50 of 13 µM. Also, in assay [4], the inhibition of growth at 10 µM came out at 8%. Also, the inhibition of growth at 1 µM in assay [5] turned out to be 0%.
Take `COc1cc([C@@H]2c3cc4c(cc3C[C@H]3COC(=O)[C@@H]32)OCO4)cc(OC)c1OC` [DESOXYPODOPHYLLOTOXIN]: the results for the IC50 in assay [6] and in assay [7] were 3 nM and 3.2 µM, respectively. In addition, the inhibition in assay [3] was 100%. Moreover, in assay [4], the inhibition of growth at 10 µM came out at 100%. Further, the inhibition of growth at 1 µM in assay [5] is 100%.
With `COc1ccc(-c2ccc(OC)c3c2C(NC(=O)C(F)(F)F)CC3=O)c(OC)c1OC` (stereo unspecified), in assay [6], the IC50 stood at 1250 nM. Further, the inhibition in assay [3] was determined as 33%. Further, the inhibition of growth at 10 µM in assay [4] was 97%. The inhibition of growth at 1 µM in assay [5] amounted to 0%.
Compound `COc1cc2c(c(OC)c1OC)-c1ccc(O)cc1C(NC(=O)C(F)(F)F)CC2O` (mixture of isomers) displayed an inhibition in assay [3] of 29%. Besides, in assay [4], the inhibition of growth at 10 µM worked out at 60%. In assay [5], the inhibition of growth at 1 µM came to 0%.
For `COc1cc2c(cc1OC)C(O)CC(NC(=O)C(F)(F)F)c1cc(O)ccc1-2` (mixture of isomers) the same measures were 13%, 2% and 0%.
On to `COc1cc2c(c(OC)c1OC)-c1ccc(O)cc1C(NC(=O)C(F)(F)F)CC2=O` (stereo unspecified), for which the values for the IC50 in assay [6] and in assay [7] were 330 nM and 37 µM, respectively. The compound further displayed an inhibition in assay [3] of 62%. The inhibition of growth at 10 µM in assay [4] turned out to be 96%. Further, the inhibition of growth at 1 µM in assay [5] turned out to be 37%.
With `COc1cc2c(cc1OC)-c1ccccc1C(NC(=O)C(F)(F)F)CC2=O` (stereo unspecified), the inhibition in assay [3] worked out at 12%. Besides, the inhibition of growth at 10 µM in assay [4] is 92%. Besides, the inhibition of growth at 1 µM in assay [5] was determined as 0%.
In the case of `COc1ccc2c(c1)C(NC(=O)C(F)(F)F)CC(=O)c1cc(OC)c(OC)c(OC)c1-2` (racemic), the IC50 in assay [6] came out at 45 nM; in assay [7] it was 12 µM. Besides, the inhibition in assay [3] was determined as 89%. For the same compound, in assay [4], the inhibition of growth at 10 µM is 96%. Moreover, the inhibition of growth at 1 µM in assay [5] was 98%.
For the compound `COc1cc2c(cc1OC)-c1ccc(O)cc1C(NC(=O)C(F)(F)F)CC2=O` (stereo unspecified), the inhibition in assay [3] is 24%. Besides, the inhibition of growth at 10 µM in assay [4] is 40%. Besides, the inhibition of growth at 1 µM in assay [5] is 0%.
Compound `COc1ccc2c(c1)C(NC(=O)C(F)(F)F)CC(=O)c1cc(OC)c(OC)cc1-2` (stereo unspecified) showed an inhibition in assay [3] of 63%. This compound also yielded an IC50 in assay [7] of 60 µM. In addition, in assay [4], the inhibition of growth at 10 µM was 38%. Further, in assay [5], the inhibition of growth at 1 µM came out at 0%.
Consider `COc1ccc2c(c1)C(NC(=O)C(F)(F)F)CC(O)c1cc(OC)c(OC)cc1-2` (mixture of isomers), for which, in assay [3], the inhibition was determined as 2%. Besides, the inhibition of growth at 10 µM in assay [4] is 9%. In addition, the inhibition of growth at 1 µM in assay [5] was found to be 0%.
